UBC13 polyUb – inhibitors of human UBC13 polyubiquitin chain formation. TR-FRET. 330,000 compounds, 0.47% hits. AID 485273. P61088. inhibition, % at 20 µM; in the data active means inhibition above about 45%, passing the limit was not always enough
SENP7 inh – inhibitors of human SENP7 protease; Q9BQF6; recombinant SENP7, Z-RLRGG-aminoluciferin luminescence, 40 min; inhibition, % at 5 µM; 330,000 compounds, 1.5% hits; AID 434973;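 active means inhibition above about 50% at the single test dose, limit read from the data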
SENP8 block-1 – SENP8 protease inhibition; 330,000 compounds, 1.2% hits; inhibition, % at 10 µM; Q96LD8; purified SENP8, Z-RLRGG-aminoluciferin cleavage, luminescence; AID 2540; in the data active means inhibition above about 50%
Apaf1 inhib – human Apaf-1 inhibition. O14727. reconstituted apoptosome caspase-3 activity, DEVD-Rh110 fluorescence. inhibition, % at 20 µM. 330,000 compounds, 0.71% hits; active means inhibition of at least 40% at 20 µM
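System: Apoptosome proteins | Medium: Hepes pH 7.5 with detergent and BSA | Also added: Cytochrome c trigger plus (Z-DEVD)2-Rh110 caspase-3 substrate | Incubation: 30 min compound preincubation, 50 min activation, room temperature | Detection: Rhodamine 110 fluorescence at Ex 480/Em 540 nm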
SENP6 inh – SENP6 protease inhibition. Q9GZR1. Recombinant SENP6 catalytic domain, aminoluciferin luminescence. AID 2599. 330,000 compounds, 1.8% hits. inhibition, % at 10 µM;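 active means inhibition above about 50% at the single tested dose, limit read from the data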
SENP8 block-2 – SENP8 (human) protease inhibition; inhibition, % at 20 µM; 360,000 compounds, 0.64% hits; Q96LD8; recombinant SENP8, Nedd8 substrate fluorescence; in the data active means inhibition mostly above about 40%, no sharp cut-off; inactive means mostly below about 27%
Casp3 UBC13 ctr – caspase-3 inhibition (UBC13 counter-screen); shares compounds with UBC13 polyUb; Recombinant caspase-3, Caspase-Glo 3/7 luminescence, 60 min; inhibition, % at 20 µM; 1,400 compounds, 4% hits; AID 488856;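 active means mean inhibition across replicates above about 26%, limit read from the data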
UBC13 conf – human UBC13 polyubiquitin inhibition, confirmed | 1,400 compounds, 68% hits | shares compounds with UBC13 polyUb | UBC13 polyubiquitination, TR-FRET, biochemical | inhibition, % at 10 µM | AID 488859; in the data active means inhibition above about 45%
Of the large screens only hits and unclear results are named; the others gave an inactive call (follow-up assays come after a bar, where shown). Hits are enriched below; roughly 3.1% of the tested compounds scored in any of these assays.

NC(=S)N=Nc1c(O)[nH]c2cc(F)c(F)cc12	UBC13 polyUb 82 | Casp3 UBC13 ctr inactive | UBC13 conf 99
C[C@H](CO)N1C[C@H](C)[C@@H](CN(C)C(=O)Nc2cccc(F)c2)Oc2ncc(Br)cc2C1=O	none (no result: UBC13 polyUb, SENP7 inh, SENP8 block-1, Apaf1 inhib, SENP6 inh)
O=C(CSc1nc2ccsc2c(=O)n1Cc1ccccc1)NCC1CCCO1 (stereo not drawn)	UBC13 polyUb 55.3 | Casp3 UBC13 ctr inactive | UBC13 conf 58.2
CCC(=C(c1ccccc1)c1ccc(OCCN(C)C)cc1)c1ccccc1	none (no result: UBC13 polyUb, SENP7 inh, SENP8 block-1, Apaf1 inhib, SENP6 inh)
O=c1cc(-c2ccccc2)oc2cccc(O)c12	none (no result: UBC13 polyUb, SENP7 inh, SENP8 block-1, Apaf1 inhib, SENP6 inh)
O=C(c1ccc(S(=O)(=O)Cc2cc(F)ccc2F)c([N+](=O)[O-])c1)N1CCOCC1	none (no result: UBC13 polyUb, SENP7 inh, SENP8 block-1, Apaf1 inhib, SENP6 inh)
CC(C)(C)Cc1nc(-c2ccccn2)no1	none
COC(=O)C[C@H]1CC[C@@H](NC(=O)Nc2ccc(C(F)(F)F)cc2)[C@@H](CO)O1	none (no result: UBC13 polyUb, SENP7 inh, SENP8 block-1, Apaf1 inhib, SENP6 inh)
c1ccc(-c2nnc(NC3=NCCC3)o2)cc1	none
O=S1(=O)CC(O)C(N=Nc2c(O)n(Cc3ccccc3)c3ccccc23)C1 (stereo not drawn)	UBC13 polyUb 56 | Casp3 UBC13 ctr inactive | UBC13 conf inactive
Cc1[nH]n(-c2ccc([N+](=O)[O-])cc2)c(=O)c1C=NCCc1c[nH]c2ccccc12	none
Cc1nc2ccccc2c(=O)n1/N=C/c1ccc(O)cc1O	none
CCc1ccccc1OCC(=O)OCC(=O)Nc1cc(C)on1	UBC13 polyUb 48 | Casp3 UBC13 ctr inactive | UBC13 conf inactive
CC(=O)N1CCC(C(=O)Nc2cc(S(=O)(=O)N3CCCCC3)ccc2C)CC1	none (no result: UBC13 polyUb, SENP7 inh, SENP8 block-1, Apaf1 inhib, SENP6 inh)
COc1ccc2nc(SCc3nc(N)nc(Nc4ccccc4)n3)[nH]c2c1	UBC13 polyUb 46 | Casp3 UBC13 ctr inactive | UBC13 conf inactive
CCN(C(=O)COC(=O)c1cc(-c2ccccc2)nc2c1c(C)nn2-c1ccccc1)C1CCS(=O)(=O)C1 (stereo not drawn)	UBC13 polyUb 52 | Casp3 UBC13 ctr inactive | UBC13 conf inconclusive
CN(C)C(=S)Nc1nc2ccccc2s1	none (no result: UBC13 polyUb, SENP7 inh, SENP8 block-1, Apaf1 inhib, SENP6 inh)
CCOC(=O)c1c(NC(=S)NCc2ccccc2)sc2c1CCN(C(=O)OCC)C2	none
CCCC(=O)Nc1nc(-c2ccccc2)ns1	none
CCC(=O)NC(=S)NNC(=O)c1ccc(O)cc1	UBC13 polyUb 85.5 | Casp3 UBC13 ctr inactive | UBC13 conf 101.0
Cc1ccc(NC2=CC(=O)CC(c3ccccc3)C2)cc1 (stereo not drawn)	UBC13 polyUb 45 | Casp3 UBC13 ctr inactive | UBC13 conf inactive
CCN(Cc1ccccc1)S(=O)(=O)c1ccc(C(=O)N(CCCN(C)C)c2nc3cc4c(cc3s2)OCO4)cc1	UBC13 polyUb 64.3 | Casp3 UBC13 ctr inactive | UBC13 conf 104.4
O=C(CCC(=O)N1CCOc2ccc(Cl)cc21)NCCCN1CCN(c2ccccc2F)CC1	UBC13 polyUb 62 | Casp3 UBC13 ctr inactive | UBC13 conf inactive
CN1CCN(CCCNC(=O)c2cn(C3CCCCC3)c(=O)c3c2c2ccccc2n3C)CC1	UBC13 polyUb 64 | Casp3 UBC13 ctr inactive | UBC13 conf 64
COC(=O)Cc1[nH]n(-c2nc3ccccc3s2)c(=O)c1C(C)=Nc1ccc(C)cc1	none
CCCCNC(=O)C(NC(=O)c1cnccn1)C(=O)c1ccccc1 (stereo not drawn)	none (no result: UBC13 polyUb, SENP7 inh, SENP8 block-1, Apaf1 inhib, SENP6 inh)
C=C[C@](C)(CC[C@@]1(C)C(C)CC(OC2OC(C)C(OC3OC(COC(C)=O)C(O)C(O)C3O)C(O)C2O)[C@@]2(C)C(C)=CCCC12)OC1OC(C)C(O[C@@H]2O[C@@H](C)C(O)C(O)[C@H]2O)C(O)C1O (stereo partly drawn)	UBC13 polyUb 53.5 | Casp3 UBC13 ctr inactive | UBC13 conf 57.7
Cc1cc(C)c2sc(N(CCCN(C)C)C(=O)c3ccc(S(=O)(=O)N4CCc5ccccc5C4)cc3)nc2c1	UBC13 polyUb 87.1 | Casp3 UBC13 ctr inactive | UBC13 conf 112.0
CC(=NNC(=O)c1cccs1)c1ccc2c(c1)OCCO2	none
CCOC(=O)C(=NC1CCS(=O)(=O)C1)NNc1cc(Cl)ccc1Cl (stereo not drawn)	UBC13 polyUb 68.0 | Casp3 UBC13 ctr inactive | UBC13 conf 56.9
COc1ccc2sc(-c3ccccc3OC)c(C#Cc3cncn3C)c2c1	UBC13 polyUb 51.4 | Casp3 UBC13 ctr inactive | UBC13 conf inactive
COC(=O)c1sccc1NC(=O)c1cc2c(s1)CCCC2	UBC13 polyUb 45.9, SENP7 inh 55.5 | Casp3 UBC13 ctr 57.9 | UBC13 conf inactive
NC(=O)c1nsc(C(=O)N(c2ccc(Cl)cc2)C(C(=O)NCC2CCCO2)c2cccs2)c1N (stereo not drawn)	UBC13 polyUb 46 | Casp3 UBC13 ctr inactive | UBC13 conf 50
CCC(=O)NC(c1cc(Cl)c2ccccc2c1O)C(C)C (stereo not drawn)	UBC13 polyUb 70.9 | Casp3 UBC13 ctr inactive | UBC13 conf 55.9
CC1(C(=O)NS(=O)(=O)C2CC2)CCN(C(=O)c2c(F)cccc2F)C1 (stereo not drawn)	none (no result: UBC13 polyUb, SENP7 inh, SENP8 block-1, Apaf1 inhib, SENP6 inh)
Nc1nonc1N/N=C/c1c(O)ccc2ccccc12	none
COc1ccc(C)cc1NC(=O)c1cc2c(s1)CCC2	none
O[C@@H](c1cc(C(F)(F)F)nc2c(C(F)(F)F)cccc12)[C@H]1CCCCN1	UBC13 polyUb 64.1, Apaf1 inhib 51.9 | Casp3 UBC13 ctr inactive | UBC13 conf inactive
NCCCC[C@@H]1NC(=O)c2cc([N+](=O)[O-])cc(I)c2SC[C@@H](C(N)=O)NC(=O)[C@H](Cc2ccc(O)cc2)NC1=O	UBC13 polyUb 59 | Casp3 UBC13 ctr inactive | UBC13 conf 81
Nc1ccc2c(c1)C(=O)Cc1ccccc1S2	UBC13 polyUb 58 | Casp3 UBC13 ctr inactive | UBC13 conf inactive
CC(=O)NC(C)c1cc(Cl)c2ccccc2c1O (stereo not drawn)	UBC13 polyUb 62.9 | Casp3 UBC13 ctr inactive | UBC13 conf 47.2
CCCOC(=O)c1cccc(Nc2nc(-c3cccnc3)nc3ccccc23)c1	UBC13 polyUb 49 | Casp3 UBC13 ctr inactive | UBC13 conf 66
COc1ncccc1-c1nnn(-c2ccccc2Br)n1	none
O=C(O)c1cc(NS(=O)(=O)c2ccc(F)cc2)cc(NS(=O)(=O)c2ccc(F)cc2)c1	none
CC(C)n1cnc2c(NCc3ccccc3)cc(Cc3ccc(F)cc3)cc21	none
O=C(COc1ccc2ccc(=O)oc2c1)Nc1nccs1	none
